Experimental data collected from several papers.
Target: TGF-beta receptor type-1 (TGFBR1, Homo sapiens, UniProt P36897)

C[C@H](c1cccc(C#N)c1)n1cc(Cl)cc(C(N)=O)c1=N — remaining binding (cell-free assay; competition with immobilised ligand; 1 µM): 100%
C[S+]([O-])c1ccc(-c2nc(-c3ccncc3)c(-c3ccc(F)cc3)[nH]2)cc1 (stereo not shown) — remaining signal (cell-free assay; 0.5 µM): 101%
Cc1cc(NC(=O)c2cccc3cc(-c4cccc5[nH]nc(N)c45)ccc23)ccc1F — activity vs control (enzyme activity; inhibitor; 0.1 µM): 120%
CO[C@@H](C)c1c(Nc2ccc([C@@H](N(C)C(=O)C3CCS(=O)(=O)CC3)C(F)(F)F)cc2)cnc2cc(Cl)nn12 — remaining binding (cell-free assay; competition with immobilised ligand; 1 µM): 95%
COc1cc(-c2cc(-c3ccc(N4CCNCC4)cc3)cnc2C)cc(OC)c1OC — inhibition (enzyme activity; inhibitor; 1 µM): 32%
Fc1ccc(-c2ncn(C3=CCCCC3)c2-c2ccncc2)cc1 — inhibition (cell-free assay; TR-FRET; 1 µM): 19%
CN1CC(Oc2cnc(C#N)cc2-c2ccn3nc(NC(=O)C4CC4)cc3c2)C1 — inhibition (enzyme activity; inhibitor; 1 µM): -9%
Cc1sc(C(=O)NC2COC2)cc1-n1cc(NC(=O)Nc2c(F)cccc2Cl)cn1 — remaining activity (enzyme activity; inhibitor; 10 µM): 104%
Cc1ccc(Nc2nccc(N(C)c3ccc4c(C)n(C)nc4c3)n2)cc1S(N)(=O)=O — remaining signal (cell-free assay; 0.5 µM): 103%
O=C(CSc1nc2nccnc2c(=O)n1CCc1ccccc1)Nc1nccs1 — inhibition (enzyme activity; inhibitor; 10 µM): 1%
Cc1cc(-n2nc(Cc3cc(F)cc(C(F)(F)F)c3)nc2C)ccc1C(N)=O — remaining binding (cell-free assay; competition with immobilised ligand; 1 µM): 94%
COc1cc(Nc2cnc(C#N)c(O[C@H](C)CN(C)C)n2)ncc1-c1cnn(C)c1 — remaining activity (enzyme activity; inhibitor; radiometric; 1 µM): 122%
COc1ccc2c(c1)O[C@@H](c1ccc(OC)c(OC)c1)C[C@H]2NC(=O)C1(c2ccc3c(c2)OC(F)(F)O3)CC1 — remaining binding (cell-free assay; competition with immobilised ligand; 1 µM): 100%
COc1cccc(F)c1Cn1cnc(-c2ccncc2)c1-c1ccc(F)cc1 — inhibition (cell-free assay; TR-FRET; 1 µM): 19%
O=C1NC(=O)c2cc(Nc3ccc(F)cc3)c(Nc3ccc(F)cc3)cc21 — remaining signal (cell-free assay; 0.5 µM): 98.1%
CCOc1cc(-c2nncn2C)ccc1Nc1ncc2cc(C)nc(NCC(C)(C)C)c2n1 — inhibition (cell-free assay; TR-FRET; 1 µM): ≤ 15%
O=C1Nc2ccc(Cl)cc2C1=Cc1cc(Cl)c(O)c(Cl)c1 — remaining signal (cell-free assay; 0.5 µM): 102%
CCOC(=O)c1cc2cc(-c3cc(C(=O)NCc4ccc(C(=O)O)cc4)nn3C)ccc2[nH]1 — remaining binding (cell-free assay; competition with immobilised ligand; 0.1 µM): 100%
Fc1ccc(-c2c(-c3ccncc3)ncn2-c2ccc(-c3ccccc3)cc2)cc1 — inhibition (cell-free assay; TR-FRET; 1 µM): 21%
CC(C)(C)c1nc(-c2cccc(NS(=O)(=O)c3c(F)cccc3F)c2F)c(-c2ccnc(N)n2)s1 — remaining activity (enzyme activity; inhibitor; radiometric; 1 µM): 22%
C=CC(=O)Nc1cc(Nc2nccc(Nc3cc(Cl)c(F)cc3C(C)(C)O)n2)c(OC)cc1N1CC[C@@H](N(C)C)C1 — inhibition (enzyme activity; inhibitor; 1 µM): 42%
COc1cc(/C=C/C(=O)CC(=O)/C=C/c2ccc(O)c(OC)c2)ccc1O — activity vs control (enzyme activity; inhibitor; 1 µM): 82%
CN(C)C(=O)Cn1cc(-c2nc(C3(c4ccc(-c5cnc(N)nc5)cc4)CC3)no2)cn1 — remaining binding (cell-free assay; competition with immobilised ligand; 1 µM): 97%
N#CCCc1ccc2c(c1)-c1[nH]c3ccc([N+](=O)[O-])cc3c1CC(=O)N2 — remaining signal (cell-free assay; 0.5 µM): 103%
NS(=O)(=O)c1cc(NC(=O)C2(c3ccccc3Cl)CC2)ccc1Oc1cccc(Cl)c1 — remaining binding (cell-free assay; competition with immobilised ligand; 1 µM): 82%
Fc1ccc(-c2c(-c3ccncc3)ncn2-c2ccccc2)cc1 — inhibition (cell-free assay; TR-FRET; 1 µM): 21%
CC(C)(O)[C@H]1CC[C@H](Nc2ccc3ncc(-c4cccc(C(F)(F)F)c4)n3n2)CC1 — remaining activity (enzyme activity; inhibitor; 1 µM): 108%
CCCOc1ccc([C@@H]2[C@@H](C(=O)O)[C@H](c3ccc4c(c3)OCO4)CN2CC(=O)Nc2c(CC)cccc2CC)cc1 — remaining binding (cell-free assay; competition with immobilised ligand; 1 µM): 64%
